The source made the active and inactive calls. The calls are words filed in the database; no cut-off is given here.

The test system of experiment [1] is WSUDLCL2. Kind of experiment: Upregulation of TXINP mRNA expression in human WSUDLCL2 cells at 1 uM incubated for 48 hrs by qRT-PCR analysis. The experiment is classed as functional, cell-based. Put shortly:
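WSU-DLCL-2 or Pfeiffer cells treated 48 h. Trizol RNA extraction, reverse transcription, SYBR qPCR (95 °C 30 s; 40 cycles of 95 °C 6 s, 60 °C 20 s). mRNA normalized to DMSO-treated cells; mean ± SD of three independent experiments, t-test.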

Experiment [2] concerns the target T1, Protein cereblon/Histone-lysine N-methyltransferase EZH2 (Homo sapiens) (UniProt Q15910+Q96SW2). Kind of experiment: PROTAC activity at CRBN E3 ligase/EZH2 in PRC2 complex in human WSUDLCL2 cells assessed as downregulation of EZH2 expression at 1 uM pretreated with EED226 for 4 hrs followed by compound addition and measured after 48 hrs by Western blot analysis. It counts as cell-based. Summed up: (§1)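 WSU-DLCL-2 cells pretreated 4 h with the named inhibitor, then compound added and incubated a further 48 h. EZH2, SUZ12, EED and RbAp48 measured by western blot (nitrocellulose transfer, skim-milk block, primary antibody overnight at 4 °C, chemiluminescent detection).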
For orientation: Immunoblotting shows a protein as a band on a membrane.

Experiment [3] concerns the target T1, Protein cereblon/Histone-lysine N-methyltransferase EZH2 (Homo sapiens). Kind of experiment: PROTAC activity at CRBN E3 ligase/EZH2 in PRC2 complex in human WSUDLCL2 cells assessed as induction of EZH2 degradation by measuring reduction in EZH2 protein level at 1 uM measured up to 2 hrs by Western blot analysis. The experiment is classed as cell-based. The settings on record: time hrs <=2.

Experiment [4] has as its system NCI-H1299. Kind of experiment: Downregulation of TACC3 mRNA expression in human NCI-H1299 cells at 10 uM incubated for 48 hrs by qRT-PCR analysis. It counts as functional, cell-based. Put shortly: (§2)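 Cells treated 48 h. Total RNA extracted with Trizol, reverse-transcribed, and SYBR RT-qPCR run: 95 °C 30 s, then 40 cycles of 95 °C 6 s and 60 °C 20 s. mRNA normalized to the DMSO-treated group. Mean SD of three independent experiments, t-test versus DMSO.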
For orientation: Quantitative PCR measures a nucleic acid by following its amplification.

Experiment [5] concerns the target T1, Protein cereblon/Histone-lysine N-methyltransferase EZH2 (Homo sapiens). Briefly: PROTAC activity at CRBN E3 ligase/EZH2 in PRC2 complex in human WSUDLCL2 cells assessed as induction of EED degradation at 1 uM incubated for 48 hrs by Western blot analysis relative to control. It counts as cell-based. Summed up:
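WSU-DLCL-2 cells exposed to 1 μM compound for 48 h, with DMSO-treated cells as control. Bands quantified by densitometry and normalized to GAPDH. Mean SD from three independent experiments, t-test versus DMSO.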

The target is the same in experiment [6]. Briefly: PROTAC activity at CRBN E3 ligase/EZH2 in PRC2 complex in human WSUDLCL2 cells assessed as induction of RbAp48 degradation by measuring reduction in RbAp48 protein level at 1 uM measured after 48 to 72 hrs by Western blot analysis. The experiment is classed as cell-based. The conditions noted are these: time 48-72 hrs.
The target is the same in experiment [7]. Kind of experiment: PROTAC activity at CRBN E3 ligase/EZH2 in PRC2 complex in human WSUDLCL2 cells assessed as downregulation of EED expression at 1 uM pretreated with lenalidomide for 4 hrs followed by compound addition and measured after 48 hrs by Western blot analysis. The experiment is classed as cell-based. Put shortly: as §1
The target is the same in experiment [8]. Briefly: PROTAC activity at CRBN E3 ligase/EZH2 in PRC2 complex in human WSUDLCL2 cells assessed as effect on SUZ12 mRNA expression at 1 uM incubated for 48 hrs by RT-qPCR analysis. The experiment is classed as cell-based. Summed up:
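WSU-DLCL-2 cells treated 48 h with 1 μM compound. Total RNA extracted with Trizol and reverse-transcribed. SYBR qPCR run as 95 °C 30 s, then 40 cycles of 95 °C 6 s and 60 °C 20 s. PRC2 subunit mRNA normalized to the DMSO-treated group; mean SD, t-test.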

Experiment [9] concerns A549. Kind of experiment: Upregulation of CDKN2A mRNA expression in human A549 cells at 5 uM incubated for 48 hrs by qRT-PCR analysis. The experiment is classed as functional, cell-based. Summed up:
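A549 cells treated 48 h. Trizol RNA extraction, reverse transcription, SYBR qPCR (95 °C 30 s; 40 cycles of 95 °C 6 s, 60 °C 20 s). mRNA normalized to DMSO-treated cells; mean ± SD of three independent experiments.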

Experiment [10] deals with T1, Protein cereblon/Histone-lysine N-methyltransferase EZH2 (Homo sapiens). Briefly: PROTAC activity at CRBN E3 ligase/EZH2 in PRC2 complex in human WSUDLCL2 cells assessed as downregulation of EZH2 expression at 1 uM pretreated with GSK126 for 4 hrs followed by compound addition and measured after 48 hrs by Western blot analysis. The experiment is classed as cell-based. Summed up:
as §1

The target is the same in experiment [11]. Briefly: PROTAC activity at CRBN E3 ligase/EZH2 in PRC2 complex in human WSUDLCL2 cells assessed as increase in EED ubiquitination at 1 uM measured after 48 hrs by co-immunoprecipitation assay. The experiment is classed as cell-based. Put shortly:
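WSU-DLCL-2 cells treated with 1 μM compound for 48 h and lysed in RIPA buffer. Lysates incubated with antibodies overnight at 4 °C, then 3 h with Protein G agarose beads at 4 °C. Proteins eluted in IP buffer and ubiquitination of the target probed by immunoblot.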

For experiment [12] the target is unchanged. Kind of experiment: PROTAC activity at CRBN E3 ligase/EZH2 in PRC2 complex in human WSUDLCL2 cells assessed as downregulation of EED expression at 1 uM pretreated with EED226 for 4 hrs followed by compound addition and measured after 48 hrs by Western blot analysis. The experiment is classed as cell-based. Put shortly:
as §1

The test system of experiment [13] is MDA-MB-468. Kind of experiment: Downregulation of CENPK mRNA expression in human MDA-MB-468 cells at 10 uM incubated for 48 hrs by qRT-PCR analysis. It counts as functional, cell-based. Put shortly:
as §2

For experiment [14], the target named is T1, Protein cereblon/Histone-lysine N-methyltransferase EZH2 (Homo sapiens). Kind of experiment: PROTAC activity at CRBN E3 ligase/EZH2 in PRC2 complex in human WSUDLCL2 cells assessed as downregulation of SUZ12 expression at 1 uM pretreated with EED226 for 4 hrs followed by compound addition and measured after 48 hrs by Western blot analysis. It counts as cell-based. Put shortly:
as §1

Experiment [15] has as its system NCI-H1299. Briefly: Antiproliferative activity against EZH2-knockdown human NCI-H1299 cells assessed as inhibition of cell growth at 10 uM treated for 9 days by optical microscopic analysis. The conditions noted are these: time 9.0 day. It counts as functional, cell-based. Put shortly:
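Cells seeded at 5 × 10³ per well, grown 24 h, then exposed to compound at 10 μM for 9 days with medium refreshed. Cells were photographed and counted on days 1, 3, 5, 7 and 9. For lines 1-2, EZH2-targeting or control shRNA was induced in the cells. Mean SD of three independent experiments; t-test against control.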

Experiment [16] concerns the target T1, Protein cereblon/Histone-lysine N-methyltransferase EZH2 (Homo sapiens). Briefly: PROTAC activity at CRBN E3 ligase/EZH2 in PRC2 complex in human WSUDLCL2 cells assessed as downregulation of SUZ12 expression at 1 uM pretreated with MLN4924 for 4 hrs followed by compound addition and measured after 48 hrs by Western blot analysis. It counts as cell-based. Put shortly: as §1

Experiment [17] has the same target. Briefly: PROTAC activity at CRBN E3 ligase/EZH2 in PRC2 complex in human WSUDLCL2 cells assessed as downregulation of SUZ12 expression at 1 uM pretreated with MG-132 for 4 hrs followed by compound addition and measured after 48 hrs by Western blot analysis. The experiment is classed as cell-based. Summed up: as §1
For experiment [18], the system named is NCI-H1299. Briefly: Downregulation of ARL6IP mRNA expression in human NCI-H1299 cells at 10 uM incubated for 48 hrs by qRT-PCR analysis. The experiment is classed as functional, cell-based. Summed up: as §2
Experiment [19] relates to NCI-H1299. Kind of experiment: Downregulation of CHEK1 mRNA expression in human NCI-H1299 cells at 10 uM incubated for 48 hrs by qRT-PCR analysis. It counts as functional, cell-based. Put shortly:
as §2

T1 sequence (Q15910 whole entry, looked up): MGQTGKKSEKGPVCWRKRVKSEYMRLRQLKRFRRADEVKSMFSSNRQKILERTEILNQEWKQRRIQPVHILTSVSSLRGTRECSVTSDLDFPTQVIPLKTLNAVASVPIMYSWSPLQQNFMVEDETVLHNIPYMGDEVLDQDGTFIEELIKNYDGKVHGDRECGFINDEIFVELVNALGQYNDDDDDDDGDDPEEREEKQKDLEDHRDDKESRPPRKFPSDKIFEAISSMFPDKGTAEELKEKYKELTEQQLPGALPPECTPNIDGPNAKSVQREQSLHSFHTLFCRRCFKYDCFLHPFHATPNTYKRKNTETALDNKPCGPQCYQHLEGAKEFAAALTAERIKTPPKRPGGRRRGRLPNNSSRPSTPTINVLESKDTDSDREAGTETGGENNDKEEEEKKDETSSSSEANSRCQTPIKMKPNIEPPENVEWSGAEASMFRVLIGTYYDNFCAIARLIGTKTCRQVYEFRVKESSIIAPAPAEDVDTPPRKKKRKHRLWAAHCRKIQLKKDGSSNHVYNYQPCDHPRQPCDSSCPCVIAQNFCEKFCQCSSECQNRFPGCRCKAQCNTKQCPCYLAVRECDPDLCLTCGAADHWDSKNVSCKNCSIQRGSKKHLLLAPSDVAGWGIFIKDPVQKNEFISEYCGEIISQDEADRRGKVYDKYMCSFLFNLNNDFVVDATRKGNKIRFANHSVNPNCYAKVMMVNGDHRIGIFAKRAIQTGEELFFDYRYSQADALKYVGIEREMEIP
T1 sequence (Q96SW2 whole entry, looked up): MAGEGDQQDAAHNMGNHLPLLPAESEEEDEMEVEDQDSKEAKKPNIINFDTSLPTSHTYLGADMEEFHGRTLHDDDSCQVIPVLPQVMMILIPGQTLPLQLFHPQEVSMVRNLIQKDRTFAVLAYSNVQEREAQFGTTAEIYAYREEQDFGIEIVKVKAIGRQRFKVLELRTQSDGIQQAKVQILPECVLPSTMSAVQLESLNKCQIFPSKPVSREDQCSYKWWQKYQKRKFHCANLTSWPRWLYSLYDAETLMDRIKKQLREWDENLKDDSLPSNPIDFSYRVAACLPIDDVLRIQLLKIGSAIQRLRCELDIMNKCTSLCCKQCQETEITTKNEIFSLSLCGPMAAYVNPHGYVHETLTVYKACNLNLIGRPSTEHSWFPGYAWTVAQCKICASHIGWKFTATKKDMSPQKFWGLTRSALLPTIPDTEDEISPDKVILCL

On to `CCN(c1cc(-c2ccc(CN3CCN(CCCCCCCOc4cccc5c4C(=O)N(C4CCC(=O)NC4=O)C5=O)CC3)cc2)cc(C(=O)NCc2c(C)cc(C)[nH]c2=O)c1C)C1CCOCC1` (centres undefined), for which the outcome in [1], in experiment [7], in [8], in [10], in [16] and in [17] was inactive. Moreover, the result in [2], in experiment [3], in experiment [4], in experiment [6], in [9] and in [11] was Active. In addition, the result in experiment [12], in [13], in [14], in experiment [15], in experiment [18] and in experiment [19] was Active. Besides, in experiment [5], the Activity turned out to be 75%.

(Values after ChEMBL document CHEMBL5038571, “Design and Synthesis of EZH2-Based PROTACs to Degrade the PRC2 Complex for Targeting the Noncatalytic Activity of EZH2” (J Med Chem, 2021).)
